In ChEMBL document CHEMBL1125309, “Discovery of a novel class of orally active, non-peptide angiotensin II antagonists” (J Med Chem, 1992):
Each block holds one molecule with its values, some of them ahead of it.

Columns and labels:
[1] = biological target: T1, Type-1 angiotensin II receptor (Oryctolagus cuniculus, UniProt P34976); assay: Compound was evaluated for in vitro potency against angiotensin II receptor, type 1 in isolated rabbit aorta; value ranges from 8.08-8.22; conditions: read-out: pA2 (converted)
T1 sequence (P34976 whole entry): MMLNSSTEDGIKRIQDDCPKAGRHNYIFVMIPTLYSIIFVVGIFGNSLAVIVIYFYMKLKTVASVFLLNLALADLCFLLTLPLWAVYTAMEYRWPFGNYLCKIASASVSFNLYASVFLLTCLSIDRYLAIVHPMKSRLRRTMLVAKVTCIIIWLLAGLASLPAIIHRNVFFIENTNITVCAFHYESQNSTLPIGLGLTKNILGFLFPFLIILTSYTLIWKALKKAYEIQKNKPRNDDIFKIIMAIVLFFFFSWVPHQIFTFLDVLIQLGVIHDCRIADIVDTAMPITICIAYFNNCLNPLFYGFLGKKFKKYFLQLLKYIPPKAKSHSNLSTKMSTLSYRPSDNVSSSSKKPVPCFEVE
In short: (§1)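 Isolated rabbit aortic ring preparation contracted with angiotensin II; concentration–response curves to AII run in the presence of antagonist; parallel rightward shifts analysed by Schild analysis to give pA2 and slope.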

[2] = biological target: T2, Type-1 angiotensin II receptor B (Rattus norvegicus, UniProt P29089); assay: Compound was evaluated for binding affinity against angiotensin II receptor, type 1 in rat liver
T2 sequence (P29089 whole entry): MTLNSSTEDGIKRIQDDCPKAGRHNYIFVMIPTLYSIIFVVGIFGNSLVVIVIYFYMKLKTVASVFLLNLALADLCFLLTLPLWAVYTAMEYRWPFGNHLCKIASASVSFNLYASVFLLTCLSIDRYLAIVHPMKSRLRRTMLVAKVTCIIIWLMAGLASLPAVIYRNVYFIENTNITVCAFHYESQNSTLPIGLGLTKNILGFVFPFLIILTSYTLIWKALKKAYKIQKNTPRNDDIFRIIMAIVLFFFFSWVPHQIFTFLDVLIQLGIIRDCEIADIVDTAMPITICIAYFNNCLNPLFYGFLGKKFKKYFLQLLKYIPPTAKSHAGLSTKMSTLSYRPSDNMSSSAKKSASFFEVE

[3] = biological target: T1, Type-1 angiotensin II receptor; assay: Compound was evaluated for in vitro potency against Angiotensin II receptor, type 1 in isolated rabbit aorta; value ranges from 7.13-7.17; conditions: read-out: pA2 (converted); in short: as §1
[4] = biological target: T1, Type-1 angiotensin II receptor; assay: Compound was evaluated for in vitro potency against Angiotensin II receptor, type 1 in isolated rabbit aorta; value ranges from 5.53-5.69; conditions: read-out: pA2 (converted); in short: as §1
[5] = biological target: T1, Type-1 angiotensin II receptor; assay: Compound was evaluated for in vitro potency against angiotensin II receptor, type 1 in isolated rabbit aorta; type: tissue-based; conditions: read-out: pA2 (converted); in short: as §1
[6] = biological target: T2, Type-1 angiotensin II receptor B; assay: Compound was evaluated for binding affinity against AT1 receptor in rat liver
In short: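 Displacement of [125I]saralasin from AT1 receptors in rat liver membranes; compounds tested at multiple concentrations as required; Ki derived from the binding curves.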

[7] = biological target: T1, Type-1 angiotensin II receptor; assay: Compound was evaluated for in vitro potency against AT1 receptor in isolated rabbit aorta; value ranges from 7.91-7.97; conditions: read-out: pA2 (converted); in short: as §1
[8] = biological target: T1, Type-1 angiotensin II receptor; assay: Compound was evaluated for in vitro potency against angiotensin II receptor, type 1 in isolated rabbit aorta; value ranges from 8.70-8.83; conditions: read-out: pA2 (converted); in short: as §1

SMILES: CCCCN(Cc1ccc(-c2ccccc2-c2nnn[nH]2)cc1)c1nc(C)ccc1C(=O)O
Kb [1]: 8.32 nM
Ki [2]: 122 nM

SMILES: CCCCc1ncc(C(=O)O)c(N(C)Cc2ccc(-c3ccccc3-c3nn[nH]n3)cc2)n1
Kb [3]: 74.1 nM

SMILES: CCCCN(Cc1ccc(-c2ccccc2-c2nn[nH]n2)cc1)c1ncccc1C(=O)O
Kb [5]: 0.316 nM

SMILES: CCCCc1ncc(C(=O)O)c(NCc2ccc(-c3ccccc3-c3nn[nH]n3)cc2)n1
Ki [6]: 198 nM
Kb [7]: 12.3 nM

SMILES: CCCN(Cc1ccc(-c2ccccc2-c2nn[nH]n2)cc1)c1nc(C)ncc1C(=O)O
Ki [2]: 2.78 nM

The remaining lines, values ahead:

Kb [4]: 2950 nM
SMILES: O=C(O)c1cncnc1NCc1ccc(-c2ccccc2-c2nn[nH]n2)cc1

Ki [2]: 15.3 nM
SMILES: CCCCN(Cc1ccc(-c2ccccc2-c2nn[nH]n2)cc1)c1nc(C)ncc1C(=O)O

Kb [5]: 0.117 nM
Ki [2]: 3.13 nM
SMILES: CCCCN(Cc1ccc(-c2ccccc2-c2nnn[nH]2)cc1)c1ncncc1C(=O)O

Ki [2]: 0.76 nM
SMILES: CCCN(Cc1ccc(-c2ccccc2-c2nnn[nH]2)cc1)c1ncccc1C(=O)O

Kb [8]: 2 nM
SMILES: CCN(Cc1ccc(-c2ccccc2-c2nn[nH]n2)cc1)c1ncccc1C(=O)O
